Screening results: PubChem, several laboratories
This is a sample that favours compounds with a hit; in the whole collection about 2.2% have one here.
C8 TRAIL sens: viability loss with TRAIL in NB7+C8 cells, primary screen, TRAIL sensitizer project, cell-based, ATPlite luminescence. inhibition (viability loss, TRAIL sensitization), % at 10 µM. actives 1% (n = 360,000);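 active = compounds causing at least 50% loss of cell viability in the single-dose screen, relative to plate controls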
PKD1 inh: inhibitors of human PKD1 kinase, biochemical, fluorescence polarization. AID 797, 2007. actives 0.056% (n = 200,000). inhibition, % (test concentration not listed). Serine/threonine-protein kinase D1 (Homo sapiens), Q15139. PKD1 kinase fluorescence polarization assay; in the data active = inhibition above about 50%
Target sequence (Q15139 whole entry, looked up): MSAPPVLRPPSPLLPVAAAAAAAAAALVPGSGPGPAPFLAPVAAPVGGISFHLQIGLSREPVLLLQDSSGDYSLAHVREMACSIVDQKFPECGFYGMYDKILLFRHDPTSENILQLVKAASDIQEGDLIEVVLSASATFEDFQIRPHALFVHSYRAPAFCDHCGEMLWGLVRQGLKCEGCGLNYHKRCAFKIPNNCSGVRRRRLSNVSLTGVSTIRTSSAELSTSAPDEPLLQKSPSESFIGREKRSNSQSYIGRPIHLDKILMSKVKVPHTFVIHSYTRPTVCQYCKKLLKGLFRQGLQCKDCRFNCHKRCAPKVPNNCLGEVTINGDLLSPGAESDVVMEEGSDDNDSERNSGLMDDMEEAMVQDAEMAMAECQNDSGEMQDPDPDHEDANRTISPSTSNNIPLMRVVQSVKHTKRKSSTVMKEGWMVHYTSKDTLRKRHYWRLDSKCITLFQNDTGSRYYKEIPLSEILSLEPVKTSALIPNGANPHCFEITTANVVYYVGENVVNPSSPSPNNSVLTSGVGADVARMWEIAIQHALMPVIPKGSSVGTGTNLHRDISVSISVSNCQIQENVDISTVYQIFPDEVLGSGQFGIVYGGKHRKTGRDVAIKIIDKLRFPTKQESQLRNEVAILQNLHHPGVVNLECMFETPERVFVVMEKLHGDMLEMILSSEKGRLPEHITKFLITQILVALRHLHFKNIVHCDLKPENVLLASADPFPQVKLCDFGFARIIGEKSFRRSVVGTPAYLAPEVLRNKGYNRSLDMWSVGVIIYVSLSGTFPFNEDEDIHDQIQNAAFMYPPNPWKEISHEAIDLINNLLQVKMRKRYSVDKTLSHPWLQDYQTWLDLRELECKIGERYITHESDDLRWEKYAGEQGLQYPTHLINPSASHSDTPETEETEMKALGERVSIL
Wee1 degr inh: Wee1 degradation inhibitors, primary screen, cell-based, HeLa, Wee1K328M-luciferase, luminescence; Wee1-like protein kinase (Homo sapiens), P30291; HeLa Luc-Wee1K328M stability; 100% = proteasome inhibitor MG132 effect; reporter increase, % at 5 µM; actives 1.2% (n = 220,000); AID 1321, 2008;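 active = activation above the mean of all tested compounds plus 3 SD, set per screening run, cut at about 8.8% in these data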;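 also: cells exposed to compound for 20 h before luminescence read; 0% = DMSO alone and 100% = MG132 at 30 µM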
FLuc inhib CS: firefly luciferase enzyme inhibitors, primary screen, artefact control for luciferase-based inhibitor screens, biochemical, luminescence, ATPLite. 10 min. inhibition, % at 10 µM. actives 1.5% (n = 200,000);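 active = inhibition above about 50% when tested at 10 µM, limit read from the data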
FLuc stim CS: FLuc activators, initial screening, artefact control for FLuc-dependent activation tests, biochemical, ATPlite luminescence; Luciferin 4-monooxygenase (Photinus pyralis), P08659; ATPlite luciferase biochemical, 10 min; 0 = ATP-free wells, 1 = DMSO control; activation factor at 10 µM; 200,000 tested, under 10 active; AID 1027, 2008;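 active = luciferase activation factor, scaled between plate controls, of at least 2 with compound at 10 µM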
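Material: Luciferase/luciferin reagent mix; Doses: test compounds dosed from 2 mM stocks in 100% DMSO; Schedule: 10 min incubation after luciferase reagent addition, room temperature; Measured by: luminescence from luciferase reaction; Read-out: luminescence gain marking luciferase activators.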
PPC-1+TRAIL kill: compounds killing PPC-1 cancer cells with TRAIL present, primary screen, TRAIL potentiator project, ATPLite luminescence, uHTS | PPC-1 cells + TRAIL, ATPLite viability luminescence | actives 0.41% (n = 220,000) | cell killing (% activity), % at 4 µM or 5 µM;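 active = cell killing above 50% in the first pass at 4 µM, then a duplicate retest at 5 µM averaging 50% or more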;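 also: plate controls were cells with TRAIL plus DMSO for no effect and medium-only wells lacking cells for full effect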
An asterisk follows results filed as active; nt = no result given.

SMILES	C8 TRAIL sens	PKD1 inh	Wee1 degr inh	FLuc inhib CS	FLuc stim CS	PPC-1+TRAIL kill
Nc1ccncc1	17	11	-3	-9	1.1	8
COC(=O)C1=C(c2ccc(C(C)=O)cc2)C[C@@H]2CC[C@H]1N2C(=O)NCc1ccc(C(F)(F)F)cc1	-30	nt	nt	nt	nt	nt
CNC(=O)OCCc1n(C)cc[n+]1C	-5	-4	-1	-4	1	22
CN(C)C(=O)Oc1c(Cl)cc(Cl)c2ccccc12	-6	4	-1	0	1	18
Clc1ccc(C[n+]2c(-c3ccccc3)cc(-c3ccccc3)cc2-c2ccccc2)cc1	69*	nt	nt	nt	nt	nt
Cc1ccc(-c2nc3ccc(Cl)cc3n2OC(=O)N(C)C)cc1	40	-9	1	-3	1	32
CCOC(=O)[C@]12Cc3cc(OC)ccc3[C@H]1N(C1CCCCC1)C(=O)c1cc(OC)ccc12	76*	nt	nt	nt	nt	nt
CCN1C[C@]2(CO)CC[C@H](OC)[C@@]34C5C[C@H]6[C@H](OC)C5[C@](O)(C[C@H]6OC)[C@@](O)(C(OC)C23)[C@@H]14 (stereo not given in full)	-6	nt	nt	nt	nt	nt
CC(=O)OC(C)(C)/C=C/C(=O)C(C)(O)C1[C@H](O)C[C@@]2(C)C3CC=C4C(CC[C@@H](O)C4(C)C)[C@]3(CO)C(=O)C[C@]12C (stereo not given in full)	53*	nt	nt	nt	nt	nt
NC1=NC(=O)C(c2ccccc2)O1 (stereo not given)	nt	nt	10*	-4	1	14
CCOc1ccc(-c2cc(C(=O)N3CCC4(CC3)OCCO4)c3ccccc3n2)cc1	71*	nt	nt	nt	nt	nt
Cc1cc(C(=O)CS(=O)(=O)c2ccc(F)cc2)cc(C)c1OC(=O)N(C)C	25	-1	4	63*	0.4	33
CC(O)C1C=CC=CC(=O)OC2CC3OC4C5OC5(C)CCC4(COC(=O)C4OC4(C)C(O)CO1)C2(C)C31CO1 (stereo not given)	61*	nt	nt	nt	nt	nt
Cc1ccc(-n2c(C)nc3cc(Cl)ccc3c2=O)nc1	-4	nt	nt	nt	nt	nt
CC(=O)OC1C(O)C(C)OC(OC2C(OC(=O)C3CCC4C(C3)OC3(CC(OC(=O)/C=C/c5ccccc5)C(C)CO3)C43CO3)OC(C)C(O)C2OC(C)=O)C1O (stereo not given)	64*	nt	nt	nt	nt	nt
Cc1[nH]nc2ccc(-c3cncc(OC[C@@H](N)Cc4c[nH]c5ccccc45)c3)cc12	90*	nt	nt	nt	nt	nt
CCC(C)C1NC(=O)C(NC(=O)C(CC(C)C)N(C)C(=O)C2CCCN2C(=O)C(C)O)C(C)OC(=O)C(Cc2ccc(OC)cc2)N(C)C(=O)C2CCCN2C(=O)C(CC(C)C)NC(=O)[C@H](C)C(=O)[C@H](C(C)C)OC(=O)CC1O (stereo not given in full)	82*	nt	nt	nt	nt	nt
C[C@]12CCC3C(CC[C@H]4C[C@H](O)CC[C@]34C)C1[C@@H](O)[C@@H](O)[C@@H]2O (stereo not given in full)	-3	nt	nt	nt	nt	nt
COc1ccc(-n2nnnc2C(CCc2ccccc2)N2CCC(n3c(=O)[nH]c4ccccc43)CC2)cc1 (stereo not given)	90*	nt	nt	nt	nt	nt
COC(=O)C1=C(c2cc3ccccc3s2)C[C@@H]2CC[C@H]1N2C(=O)N1CCOCC1	22	nt	nt	nt	nt	nt
COC(=O)C1=C(c2cccc(C#N)c2)C[C@@H]2CC[C@H]1N2C(=O)N1CCCCC1	9	nt	nt	nt	nt	nt
Cc1ccc(OCCOc2cccc(C=C3C(=O)NC(=O)NC3=O)c2)cc1	14	nt	nt	nt	nt	nt
CN(C)C(=O)Oc1ccc(-c2cn3cc(Cl)ccc3n2)cc1	76*	0	2	86*	0.1	54*
Cc1ccc2ccccc2c1NC(=O)CNC1CCCCC1	-5	-6	10*	-10	1.1	2
Cc1ccccc1CN1Cc2cnnn2-c2ccccc2C1C#N (stereo not given)	49*	nt	nt	nt	nt	nt
CCCCCN1C(=O)c2ccccc2[C@@]2(C(=O)OCC)Cc3cc(OC)ccc3[C@@H]12	59*	nt	nt	nt	nt	nt
O=C(O)C(Cc1cnc[nH]1)NS(=O)(=O)c1ccc(Br)cc1 (stereo not given)	1	nt	nt	nt	nt	nt
